This note sets out measurements from BindingDB's records for doi:10.1021/acs.jmedchem.5b01146 (University of California Irvine, 2016).

The target in the data set is Cytochrome P450 3A4 (Homo sapiens, UniProt P08684). In words: Binding affinity to C-terminal four-histidine tagged human CYP3A4delta3 to 24 residues expressed in Escherichia coli assessed as spectral dissociation constant by spectrophotometric method. In a few lines: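 Purified recombinant CYP3A4 titrated in 50 mM phosphate pH 7.4 with 20% glycerol and 1 mM DTT, adding small aliquots of compound in DMSO (final solvent <2%). Absorbance spectra recorded on a spectrophotometer. Ks obtained by one- or two-site saturation fitting of absorbance change versus ligand concentration.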
Chain of Cytochrome P450 3A4 (P08684 whole entry, the tested form may be a part): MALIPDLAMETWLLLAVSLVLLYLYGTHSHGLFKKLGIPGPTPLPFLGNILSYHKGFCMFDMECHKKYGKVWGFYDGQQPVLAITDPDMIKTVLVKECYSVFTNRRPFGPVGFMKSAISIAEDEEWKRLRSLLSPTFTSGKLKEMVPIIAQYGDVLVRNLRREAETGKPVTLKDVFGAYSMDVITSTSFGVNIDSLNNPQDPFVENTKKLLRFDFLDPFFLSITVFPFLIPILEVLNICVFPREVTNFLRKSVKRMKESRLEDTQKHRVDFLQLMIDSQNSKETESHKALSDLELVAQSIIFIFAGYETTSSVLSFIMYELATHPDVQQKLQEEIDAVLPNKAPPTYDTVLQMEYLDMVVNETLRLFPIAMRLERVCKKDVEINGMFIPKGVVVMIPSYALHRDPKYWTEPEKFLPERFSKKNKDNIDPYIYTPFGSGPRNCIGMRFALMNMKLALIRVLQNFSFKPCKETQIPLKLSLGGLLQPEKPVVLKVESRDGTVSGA

In the case of `CC(C)(C)OC(=O)NCCCCCC(=O)NCc1cccnc1`, the dissociation constant Kd was determined as 105 µM.
Under `c1ccncc1` [CHEBI:16227] stands 4500 µM.

In general, Kd refers to the concentration at which binding is half-saturated.
